Measured values published in ChEMBL document CHEMBL3286316, “Cinnamic anilides as new mitochondrial permeability transition pore inhibitors endowed with ischemia-reperfusion injury protective effect in vivo” (J Med Chem, 2014).
The source made the active and inactive calls. No cut-off for these calls is given here.

Columns and labels:
Mus musculus [1] = species on record: Mus musculus; assay: Inhibition of FCCP-induced mPTP opening in C57/bl6 mouse liver mitochondria assessed as reduction in mitochondrial swelling at 1 uM by spectrophotometry
Summary of the method: (§1)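 Male C57/bl6 liver mitochondria at 0.5 mg/mL final in KCl/MOPS/phosphate buffer with glutamate/malate, pH 7.4; compound at 1 μM added before the mitochondria. Swelling followed as the fall in A540, read every 9 s for 10 min. Inducers: CaCl2 150 μM, FCCP 50 nM, menadione 100 μM, diamide 300 μM.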

Mus musculus [2] = species on record: Mus musculus; assay: Inhibition of menadione-induced mPTP opening in C57/bl6 mouse liver mitochondria assessed as reduction in mitochondrial swelling at 1 uM by spectrophotometry; summary of the method: as §1
[3] = biological target: Sodium-dependent noradrenaline transporter (Homo sapiens) (UniProt P23975); assay: Displacement of antagonist radioligand from human NET at 10 uM
Sequence of Sodium-dependent noradrenaline transporter (Homo sapiens) (P23975 whole entry): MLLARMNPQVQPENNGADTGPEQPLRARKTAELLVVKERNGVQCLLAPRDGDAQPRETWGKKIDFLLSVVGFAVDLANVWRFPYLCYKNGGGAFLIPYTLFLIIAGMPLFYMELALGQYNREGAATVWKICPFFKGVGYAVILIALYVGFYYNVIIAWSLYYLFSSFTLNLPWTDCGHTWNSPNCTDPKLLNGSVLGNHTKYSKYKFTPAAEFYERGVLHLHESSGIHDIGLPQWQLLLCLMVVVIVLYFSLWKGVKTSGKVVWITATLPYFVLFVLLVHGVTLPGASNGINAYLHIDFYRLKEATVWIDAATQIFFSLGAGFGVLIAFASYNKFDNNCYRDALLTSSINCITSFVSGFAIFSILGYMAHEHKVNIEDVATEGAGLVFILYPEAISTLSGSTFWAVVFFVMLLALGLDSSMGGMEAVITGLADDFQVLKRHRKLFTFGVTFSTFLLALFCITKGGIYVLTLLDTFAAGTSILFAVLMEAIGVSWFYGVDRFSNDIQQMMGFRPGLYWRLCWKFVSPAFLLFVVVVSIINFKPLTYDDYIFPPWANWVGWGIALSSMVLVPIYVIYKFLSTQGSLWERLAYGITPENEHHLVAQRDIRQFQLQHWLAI
Summary of the method: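 Single 10 μM concentration tested in a receptor/enzyme diversity panel, read as displacement of a target-specific radioligand.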

Mus musculus [4] = species on record: Mus musculus; assay: Inhibition of Cacl2-induced mPTP opening in C57/bl6 mouse liver mitochondria assessed as reduction in mitochondrial swelling at 1 uM by spectrophotometry; summary of the method: as §1
Mus musculus [5] = species on record: Mus musculus; assay: Inhibition of diamide-induced mPTP opening in C57/bl6 mouse liver mitochondria assessed as reduction in mitochondrial swelling at 1 uM by spectrophotometry; summary of the method: as §1
[6] = Half life in New Zealand rabbit myocardial infarction model plasma at 5 mg/kg, iv administered as bolus dose by LC/MS analysis; format: ADME, organism-based, Oryctolagus cuniculus; design: dose 5 mg/kg, route intravenous
Summary of the method: (§2)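 Satellite rabbits (n = 5) given the same 5 mg/kg iv bolus. Jugular blood taken into K2EDTA predose and at 5, 15, 30, 60 and 240 min post reperfusion. Plasma precipitated with ACN/H3PO4 and analysed by UPLC-MS/MS, ESI(+), MRM mode. Eight-point calibration 2.5–1000 ng/mL, LLOQ 2.5 ng/mL. Half-life by noncompartmental analysis.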

[7] = Plasma concentration in New Zealand rabbit myocardial infarction model at 5 mg/kg, iv administered as bolus dose after 240 mins by LC/MS analysis; format: ADME, organism-based, Oryctolagus cuniculus; design: dose 5 mg/kg, route intravenous; summary of the method: as §2
Rattus norvegicus [8] = assay: Toxicity in WI(Glx/BRL/Han)IGS rat assessed as body temperature at 30 mg/kg, iv; format: organism-based; design: dose 30 mg/kg, route intravenous; settings: in vivo
Summary of the method: (§3)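 Conscious female rats implanted with telemetry, given a single iv dose up to 30 mg/kg. Heart rate, systolic, diastolic and mean blood pressure, and body temperature recorded from at least 1 h before to about 24 h after dosing.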

[9] = Plasma concentration in New Zealand rabbit myocardial infarction model at 5 mg/kg, iv administered as bolus dose after 5 mins by LC/MS analysis; format: ADME, organism-based, Oryctolagus cuniculus; design: dose 5 mg/kg, route intravenous; summary of the method: as §2
Rattus norvegicus [10] = assay: Toxicity in WI(Glx/BRL/Han)IGS rat assessed as heart rate at 30 mg/kg, iv; format: organism-based; design: dose 30 mg/kg, route intravenous; settings: in vivo; summary of the method: as §3
Rattus norvegicus [11] = assay: Toxicity in WI(Glx/BRL/Han)IGS rat assessed as systolic blood pressure at 30 mg/kg, iv; format: organism-based, Artery; design: dose 30 mg/kg, route intravenous; settings: in vivo; summary of the method: as §3
Mus musculus [12] = species on record: Mus musculus; assay: Inhibition of calcium-induced mPTP opening in C57/bl6 mouse liver mitochondria assessed as increase in calcium retention capacity at 0.1 to 5 uM by fluorimetry
Summary of the method: (§4)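 Male C57/bl6 liver mitochondria (0.5 mg/mL) in KCl/MOPS buffer with glutamate/malate, pH 7.4, containing 1 μM Calcium Green 5N. Compound added just before the start. CaCl2 pulses added every minute at 25 °C; extramitochondrial fluorescence (ex 505/em 535 nm) followed until mPTP opening. Dose series 0.1–5.0 μM, or given in combination with CsA; mean of three experiments.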

[13] = biological target: Voltage-gated inwardly rectifying potassium channel KCNH2 (Homo sapiens, UniProt Q12809); assay: Displacement of [3H]-astemizole from human hERG expressed in HEK293 cells at 30 uM by liquid scintillation counting; format: cell-based; settings: hek293, 30 µM
Sequence of Voltage-gated inwardly rectifying potassium channel KCNH2 (Q12809 whole entry): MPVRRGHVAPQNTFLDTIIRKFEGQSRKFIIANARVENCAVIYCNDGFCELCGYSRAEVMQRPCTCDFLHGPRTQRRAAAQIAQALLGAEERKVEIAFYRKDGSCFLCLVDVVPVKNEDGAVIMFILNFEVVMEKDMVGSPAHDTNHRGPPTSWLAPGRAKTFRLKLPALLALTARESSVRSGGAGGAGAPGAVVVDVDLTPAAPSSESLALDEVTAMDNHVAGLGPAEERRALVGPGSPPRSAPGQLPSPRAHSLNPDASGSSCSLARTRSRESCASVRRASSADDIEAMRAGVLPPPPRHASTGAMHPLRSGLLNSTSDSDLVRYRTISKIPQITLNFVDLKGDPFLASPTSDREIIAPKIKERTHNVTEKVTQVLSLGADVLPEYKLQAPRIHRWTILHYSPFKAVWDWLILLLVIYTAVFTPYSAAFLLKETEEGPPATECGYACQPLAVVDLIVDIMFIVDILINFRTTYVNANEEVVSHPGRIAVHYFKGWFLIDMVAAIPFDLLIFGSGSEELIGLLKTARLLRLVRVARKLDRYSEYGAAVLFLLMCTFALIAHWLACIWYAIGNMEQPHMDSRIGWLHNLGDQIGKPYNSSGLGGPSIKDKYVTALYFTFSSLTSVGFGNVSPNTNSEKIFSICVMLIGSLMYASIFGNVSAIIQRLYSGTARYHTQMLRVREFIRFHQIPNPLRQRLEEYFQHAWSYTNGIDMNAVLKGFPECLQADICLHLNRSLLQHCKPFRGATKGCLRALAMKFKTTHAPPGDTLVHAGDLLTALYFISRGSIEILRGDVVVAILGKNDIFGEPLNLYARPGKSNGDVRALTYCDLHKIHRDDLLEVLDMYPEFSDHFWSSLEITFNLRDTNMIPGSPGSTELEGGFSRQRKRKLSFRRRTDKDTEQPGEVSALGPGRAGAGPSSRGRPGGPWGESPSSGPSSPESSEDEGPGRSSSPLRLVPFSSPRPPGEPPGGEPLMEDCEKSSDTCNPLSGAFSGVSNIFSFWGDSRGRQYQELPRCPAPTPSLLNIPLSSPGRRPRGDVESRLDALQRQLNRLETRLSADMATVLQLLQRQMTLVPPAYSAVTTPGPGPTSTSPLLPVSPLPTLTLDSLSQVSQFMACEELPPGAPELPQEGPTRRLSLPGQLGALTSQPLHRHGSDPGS

Mus musculus [14] = assay: Increase in calcium retention capacity in C57/bl6 mouse heart mitochondria at 15 mg/kg, iv measured after 5 mins by fluorimetry (reference value: 69.8 uM); format: functional
Summary of the method: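 Mice dosed 15 mg/kg iv in the tail vein. Hearts taken 5 min later and mitochondria isolated in sucrose/Tris/EGTA/0.1% BSA buffer. CRC measured with Calcium Green 5N under CaCl2 pulses added every minute at 25 °C until mPTP opening. Value is absolute calcium retained; vehicle DMSO, n = 16 vehicle, n = 6 treated.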

Rattus norvegicus [15] = assay: Toxicity in WI(Glx/BRL/Han)IGS rat assessed as diastolic blood pressure at 30 mg/kg, iv; format: organism-based, Artery; design: dose 30 mg/kg, route intravenous; settings: in vivo; summary of the method: as §3
Oryctolagus cuniculus [16] = assay: Cardioprotective effect in New Zealand rabbit ischemia/reperfusion-induced left anterior descending coronary artery ligation myocardial infarction model assessed as ratio of area at risk to infarct area at 5 mg/kg, iv administered as bolus dose 5 min prior to reperfusion (reference value: 57.3%); format: functional, Myocardium
Mus musculus [17] = species on record: Mus musculus; assay: Inhibition of calcium-induced mPTP opening in C57/bl6 mouse liver mitochondria assessed as increase in calcium retention capacity in presence of cyclosporine A by fluorimetry; summary of the method: as §4
Mus musculus [18] = species on record: Mus musculus; assay: Inhibition of calcium-induced mPTP opening in C57/bl6 mouse heart mitochondria assessed as increase in calcium retention capacity at 5 uM after 2 mins by fluorimetry (reference value: 80 uM)
Summary of the method: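 Excised mouse hearts on a Langendorff apparatus, perfused 2 min with Krebs-type buffer, then 2 min with 5 μM compound in 0.1% DMSO or 0.1% DMSO alone. Hearts iced, mitochondria isolated, CRC measured with Calcium Green 5N and repeated CaCl2 pulses at 25 °C. Value is absolute calcium retained; n = 6 per group.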

Oryctolagus cuniculus [19] = assay: Cardioprotective effect in New Zealand rabbit ischemia/reperfusion-induced left anterior descending coronary artery ligation myocardial infarction model assessed as ratio of area at risk to infarct area at 10 mg/kg, iv administered as bolus dose 5 min prior to reperfusion (reference value: 57.3%); format: functional, Myocardium

Question: Which results are given for COc1ccc(/C=C/C(=O)Nc2cccc(Cl)c2)cc1O?
Answer: inhibition (Mus musculus [1]): Active; inhibition (Mus musculus [2]): Active; inhibition [3]: > 50%; inhibition (Mus musculus [4]): Active; inhibition (Mus musculus [5]): Active

Question: For O=C(/C=C/c1ccc(F)c(O)c1)Nc1cccc2ccccc12, which half-life [6] is on record?
Answer: 30 min

Question: What about the concentration at 4 h [7] of the same compound?
Answer: 20 nM

Question: And the Activity (Rattus norvegicus [8])?
Answer: Non-toxic

Question: And the concentration at 5 min [9]?
Answer: 4800 nM

Question: And the Activity (Rattus norvegicus [10])?
Answer: Non-toxic

Question: And the Activity (Rattus norvegicus [11])?
Answer: Non-toxic

Question: And the inhibition (Mus musculus [12])?
Answer: Dose-dependent effect

Question: And the Activity [13]?
Answer: Not Active

Question: And the Activity (Mus musculus [14])?
Answer: 108.4 µM

Question: And the Activity (Rattus norvegicus [15])?
Answer: Non-toxic

Question: What about the Activity (Oryctolagus cuniculus [16]) of the same compound?
Answer: 30.9%

Question: What about the inhibition (Mus musculus [17]) of the same compound?
Answer: Active

Question: What about the INH (Mus musculus [18]) of the same compound?
Answer: 125 µM

Question: For C/C=C/C[C@@H](C)[C@@H](O)[C@H]1C(=O)N[C@@H](CC)C(=O)N(C)CC(=O)N(C)[C@@H](CC(C)C)C(=O)N[C@@H](C(C)C)C(=O)N(C)[C@@H](CC(C)C)C(=O)N[C@@H](C)C(=O)N[C@H](C)C(=O)N(C)[C@@H](CC(C)C)C(=O)N(C)[C@@H](CC(C)C)C(=O)N(C)[C@@H](C(C)C)C(=O)N1C [CYCLOSPORINE], which Activity (Oryctolagus cuniculus [19]) is on record?
Answer: 32.6%
